{"data": "Measurements pooled from the literature", "target": "Ephrin type-B receptor 4 (EPHB4, Homo sapiens, UniProt P54760)", "One construct used (P54760 16-987)": "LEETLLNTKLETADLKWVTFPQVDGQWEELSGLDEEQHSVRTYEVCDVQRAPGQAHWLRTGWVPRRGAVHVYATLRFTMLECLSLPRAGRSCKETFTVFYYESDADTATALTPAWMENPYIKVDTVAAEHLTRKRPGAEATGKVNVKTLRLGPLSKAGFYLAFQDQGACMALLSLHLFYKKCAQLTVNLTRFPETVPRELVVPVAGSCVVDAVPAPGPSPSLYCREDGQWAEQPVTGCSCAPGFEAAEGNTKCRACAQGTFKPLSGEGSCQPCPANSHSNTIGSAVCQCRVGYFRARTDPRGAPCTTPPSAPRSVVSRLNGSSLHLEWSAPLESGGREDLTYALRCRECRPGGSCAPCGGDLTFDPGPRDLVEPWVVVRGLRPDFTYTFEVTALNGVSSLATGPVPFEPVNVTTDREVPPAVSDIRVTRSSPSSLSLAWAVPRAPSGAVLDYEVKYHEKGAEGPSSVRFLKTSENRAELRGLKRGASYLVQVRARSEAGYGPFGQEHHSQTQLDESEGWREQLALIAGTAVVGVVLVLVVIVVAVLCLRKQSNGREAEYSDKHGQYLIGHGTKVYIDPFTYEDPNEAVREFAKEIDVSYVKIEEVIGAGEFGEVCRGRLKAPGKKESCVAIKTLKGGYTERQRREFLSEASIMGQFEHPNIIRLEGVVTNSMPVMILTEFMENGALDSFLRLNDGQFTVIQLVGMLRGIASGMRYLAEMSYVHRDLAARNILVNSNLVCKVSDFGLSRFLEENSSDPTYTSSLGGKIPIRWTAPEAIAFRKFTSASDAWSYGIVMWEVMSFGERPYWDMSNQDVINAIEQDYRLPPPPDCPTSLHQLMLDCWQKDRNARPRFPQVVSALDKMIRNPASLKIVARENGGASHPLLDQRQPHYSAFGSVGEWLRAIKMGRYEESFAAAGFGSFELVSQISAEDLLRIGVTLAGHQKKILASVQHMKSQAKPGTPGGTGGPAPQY"}
{"Compound": "C[C@H]1CCN(c2nccc(-c3cnn4ncccc34)n2)C1", "assay": "binding", "setting": "1 µM", "remaining binding [%]": 100}
{"Compound": "Cc1cnc(Nc2ccc(C(=O)N3CCC(N4CCCC4)CC3)cc2)nc1-c1cc2ccccc2s1", "assay": "binding, competition with immobilised ligand", "setting": "1 µM", "remaining binding [%]": 27}
{"Compound": "CCN1CCN(Cc2ccc(C(=O)Nc3ccc(C)c(Oc4ccc5c(c4)CC(=O)N5)c3)cc2C(F)(F)F)CC1", "assay": "binding, competition with immobilised ligand", "setting": "1 µM", "remaining binding [%]": 90}
{"Compound": "CCCCN(CCCC)C(=O)CN1C[C@@H](c2cc(OC)c3c(c2)OCO3)[C@H](C(=O)O)[C@H]1CC(C)(C)CCC", "assay": "cell-free assay, competition with immobilised ligand", "setting": "1 µM", "remaining binding [%]": 98.5}
{"Compound": "c1cncc(-c2cccc(Nc3nccc(NC4CCCCC4)n3)c2)c1", "assay": "binding, competition with immobilised ligand", "setting": "10 µM", "remaining binding [%]": 89}
{"Compound": "CN(CCCC(F)(F)F)c1nccc(-c2cnn3ncccc23)n1", "assay": "binding", "setting": "1 µM", "remaining binding [%]": 93}
{"Compound": "CNC(=O)[C@@H]1CC[C@@H](n2c(-c3ccc4cnccc4c3)nc3ccc(C(=O)NCc4cccc(C(N)=O)c4)cc32)C1", "assay": "binding, competition with immobilised ligand", "setting": "1 µM", "remaining binding [%]": 100}
{"Compound": "O=C(c1ccc(Nc2nccc(-c3cc4ccccc4s3)n2)cc1)N1CCC(N2CCCC2)CC1", "assay": "binding, competition with immobilised ligand", "setting": "1 µM", "remaining binding [%]": 87}
{"Compound": "Cn1cc(Cl)c2c(Oc3c(F)cc(Nc4cc(Cl)nc(N)n4)cc3F)ccnc21", "assay": "cell-free assay, competition with immobilised ligand", "setting": "0.1 µM", "remaining binding [%]": 100}
{"Compound": "FC(F)(F)Oc1cccc(-c2cnc3ccc(-c4ccncc4)nn23)c1", "assay": "cell-free assay, competition with immobilised ligand", "setting": "5 µM", "remaining binding [%]": 87}
{"Compound": "CN(C)c1nccc(-c2cnn3ncccc23)n1", "assay": "binding", "setting": "1 µM", "remaining binding [%]": 100}
{"Compound": "C[C@H](c1ccc(F)cc1)N(Cc1cccc(C(=O)O)c1)C(=O)c1cnc2ccccc2c1", "assay": "cell-free assay, competition with immobilised ligand", "setting": "1 µM", "remaining binding [%]": 100}
{"Compound": "COc1ccnn2ncc(-c3ccnc(N(C)C)n3)c12", "assay": "binding", "setting": "1 µM", "remaining binding [%]": 86}
{"Compound": "O=C(NCCCN1CCOCC1)c1ccc(Nc2nccc(-c3cc4ccccc4s3)n2)cc1", "assay": "binding, competition with immobilised ligand", "setting": "1 µM", "remaining binding [%]": 78}
{"Compound": "O=C(NCC1CCOCC1)c1n[nH]cc1NC(=O)c1c(F)cccc1F", "assay": "binding, competition with immobilised ligand", "setting": "1 µM", "remaining binding [%]": 100}
{"Compound": "Cc1cc(C)c(-n2ccn3nc(-c4cccnc4)cc23)cc1NC(=O)c1cc(C#N)cc(S(F)(F)(F)(F)F)c1", "assay": "cell-free assay, competition with immobilised ligand", "setting": "0.1 µM", "remaining binding [%]": 99.6}
{"Compound": "COc1cnc(Nc2cccc(S(N)(=O)=O)c2)nc1N1CCN(c2ccccc2)CC1", "assay": "binding, competition with immobilised ligand", "setting": "1 µM", "remaining binding [%]": 96}
{"Compound": "Cc1noc([C@H]2C[C@@H](c3ccc(C(F)(F)F)cc3)CN(C(=O)N3CCS(=O)(=O)C3)C2)n1", "assay": "cell-free assay, competition with immobilised ligand", "setting": "1 µM", "remaining binding [%]": 100}
{"Compound": "CN(c1nccc(-c2cnn3ncccc23)n1)C1CC1", "assay": "binding", "setting": "1 µM", "remaining binding [%]": 100}
{"Compound": "CC1=C(C#N)C(c2ccc3c(c2)c(NC(=O)c2ccccc2C)nn3C)C(C#N)=C(C)N1", "assay": "cell-free assay, competition with immobilised ligand", "setting": "1 µM", "remaining binding [%]": 97}
{"Compound": "CN(C)c1nccc(-c2cnc3ncccn23)n1", "assay": "binding", "setting": "1 µM", "remaining binding [%]": 100}
